# Source: PubChem BioAssay (SRMLSC)
# HCT116 PTEN-null: growth suppression of PTEN-null HCT116, primary screen, cell-based, CellTiter-Glo. AID 827, 2007. viability, % at 10 µM. hit rate 1.2% among 140,000. HCT116 PTEN-null viability, 60 h; hits give low values;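 active means viability at or below a set limit, 4 SD under the median of all tested compounds, cut at about 3.7% in these data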;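 further: PTEN knockout HCT116 line with beta catenin targeted HCT116 as companion control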
# H69AR inhibit: proliferation blockers of H69AR lung cancer cells, primary screen, cell-based, human, 86K library; H69AR lung tumor viability, ATP luminescence, 72 h; hits give low values; viability, % at 10 µM; hit rate 6% among 85,000; AID 598, 2007;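 active means viability at or below 40%; inactive means viability above 40%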;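 further: multidrug resistant small cell line overexpressing MRP-1 efflux transporter; 100% = mean luminescence of untreated control wells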
# HUVEC inhibit: inhibitors of HUVEC proliferation, primary screen, cell-based, 384-well; CellTiter-Glo luminescence, 72 h; hits give low values; viability, % at 10 µM (by protocol); hit rate 1.1% among 86,000; AID 648, 2007;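 active means viability at or below 30%; inactive means viability above 30%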;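 further: 100% = median luminescence of DMSO-only cell control wells on each plate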
# Lung fibro prol: antiproliferative effect on LL 47 fibroblasts – human, LL 47 cells, CellTiter-Glo luminescence, primary screen; LL 47 human lung fibroblast viability, ATP luminescence; hits give low values; viability, % at 10 µM; hit rate 1.1% among 85,000; AID 719, 2007;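 active means viability at or below 50% in the single dose screen; inactive means viability above 50%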;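 further: compound exposure lasted 72 h before the ATP readout; 100% = median luminescence of untreated cell-only wells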
#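 Benchmarks: Cell-only wells, no compound | Test system: LL 47 human lung fibroblasts, passage 12 or lower | Input: 1,150 cells/well | Measured by: CellTiter-Glo luminescence measuring cellular ATP | Medium: IMEM, 15% FBS supplement | Schedule: Overnight attachment after seeding, then 72 h compound exposure at 37 °C | Doses: Compound addition at 0.1% DMSO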
# bCat KO growth: primary screen for growth suppressors in beta-catenin knockout HCT116 cells (colon tumor, human); HCT116 beta-catenin knockout viability, CellTiter-Glo, 60 h; hits give low values; viability, % at 10 µM; hit rate 1.5% among 140,000; AID 818, 2007;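 active means viability at or under a set limit, the compound median less 4 SD, cut at about 6% in these data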;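 further: 0% = Hyamine 1622 control at 20 µM and 100% = untreated cell control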
# * = called active by the depositor; . = no result shown. The full list was thinned out, with hits kept by preference.
SMILES,HCT116 PTEN-null,H69AR inhibit,HUVEC inhibit,Lung fibro prol,bCat KO growth
CCN(CC)C(=O)c1ccc2c(c1[N+](=O)[O-])C(=O)c1ccccc1C2=O,2.6*,.,.,.,8.4
Cc1ccc(/C=c2\s/c(=C(/C#N)C(=O)N3CCCC3)n(Cc3ccco3)c2=O)s1,48.1,36.7*,58.5,96.8,53.6
COc1ccccc1Nc1nc(N)nc(CN2CCc3ccccc3C2)n1,83.3,.,.,.,77.3
CCCCNC(=O)CSc1nc2ccsc2c(=O)n1C1CCN(C(=O)OCC)CC1,82.6,67.9,96.4,99.4,84.2
CN(C)CCN(C(=O)/C=C/c1cccs1)c1nc2c(F)cc(F)cc2s1,2.0*,.,.,.,1.6*
N/C(=N\OC(=O)Nc1ccc(Cl)cc1)c1ncc(C(F)(F)F)cc1Cl,84.4,31.7*,66.7,106.0,78.0
C=CCN(C(=O)c1ccccc1)c1ccc(OC)cc1,32.6,23.5*,81.8,87.7,41.6
CN1CCN(C(=O)CCCOc2ccc(Cl)cc2Cl)CC1,76.5,.,.,.,84.3
CCNS(=O)(=O)c1ccc(Br)c(OC)c1,97.0,92.8,100.7,97.6,93.1
CCCCCCc1cc2cc(S(=O)(=O)c3ccc(F)c(Cl)c3)c(=O)oc2cc1O,3.1*,.,.,.,2.9*
CCN1CCN(C2=C(Cl)C(=O)N(Cc3ccccc3)C2=O)CC1,87.7,47.4,93.5,95.0,76.9
O=c1c(F)cn(C2CCCO2)c(=O)n1Cc1c(Cl)cccc1Cl (centres undefined),88.6,28.3*,88.0,90.7,83.7
O=C1C(Cl)=C(N2CCCCC2)C(=O)C(Cl)=C1c1cnc(N2CCCCC2)s1,1.5*,1.6*,14.2*,18.8*,1.1*
O=C(Cc1c(F)cccc1Cl)NCC1CCCO1 (centres undefined),95.8,95.5,94.7,99.2,106.6
COCCCn1c(=N)c(C(=O)NCc2ccc3c(c2)OCO3)cc2c(=O)n3cccc(C)c3nc21,.,69.6,81.7,90.4,.
CN1C(=O)CC(C(=O)O)SC1=Nc1cc(Cl)cc(Cl)c1 (centres undefined),91.8,.,.,.,95.7
O=C(NCC(c1cccs1)N1CCOCC1)c1ccc(Cl)s1 (centres undefined),20.6,17.6*,81.6,63.8,16.2
O=C(Nc1ccc(CN2CCOCC2)cc1)c1cc2ccccc2o1,74.0,92.3,103.9,110.0,65.4
CC(C)OC(=O)c1c(NC(=O)CCn2nnc3ccccc32)sc2c1CCCC2,98.9,92.7,99.5,.,89.6
Cc1ccc(-c2nn(C)c(=O)c3ccccc23)cc1CO,99.2,.,.,.,93.1
COCCNC(=O)C(C)OC(=O)c1cc2occc2n1C (centres undefined),100.0,97.9,94.3,101.8,103.2
COc1ccc(OC(C)C(=O)N2CCC(C)CC2)cc1 (centres undefined),96.0,98.3,107.9,108.5,87.3
CN(C)CCNC(=O)c1ccc(COc2ccc(Cl)cc2Cl)cc1,1.6*,1.4*,2.4*,24.6*,3.1*
CCOC(=O)COc1ccsc1C(=O)OC,98.1,.,.,.,92.8
OCCN1CCN(C(c2cccs2)c2ccc3cccnc3c2O)CC1 (centres undefined),9.8,40.1,57.3,58.3,14.4
SMILES,HCT116 PTEN-null,H69AR inhibit,HUVEC inhibit,Lung fibro prol,bCat KO growth
COC(=O)C1=C(C)N(CCc2ccc(OC)c(OC)c2)C(=O)/C1=C\N(C)C,114.7,97.7,97.0,99.3,103.7
COc1ccc(/C=N/Nc2ccc([N+](=O)[O-])cc2)cc1Cn1cc([N+](=O)[O-])cn1,93.3,13.7*,47.6,92.0,89.3
CCNC(=O)c1c(NC(=O)C2COc3ccccc3O2)sc2c1CCCC2 (centres undefined),72.1,71.7,54.0,86.5,84.5
O=C1[O][Bi][O]c2ccccc21,.,90.5,103.1,97.9,.
O=C(CCCOc1ccc(Cl)cc1Cl)N/N=C/c1ccccc1O,8.7,.,.,.,4.6*
Cc1sc2ncnc(Sc3nnc4sc5ccccc5n34)c2c1C,60.5,34.7*,97.0,93.0,57.8
O=C(Nc1ccc(CN2CCOCC2)cc1)c1ccc(-c2cccc(Cl)c2)o1,3.9,31.1*,44.8,71.5,1.9*
COC(=O)c1cc(OC)c(OC)cc1NC(=O)c1ccccc1,60.2,39.2*,71.4,99.0,20.5
O=C(COC(=O)c1n[nH]c2ccccc12)NC(=O)NC1CCCC1,105.1,92.0,97.7,101.5,96.8
CCOc1cc(C(=O)Nc2cnccn2)cc(OCC)c1OCC,28.8,23.8*,74.9,95.9,32.2
COc1ccc(Cl)cc1N1CCN(CCNC(=O)Nc2ccccc2C)CC1,50.4,19.2*,5.3*,74.6,54.8
Cc1nc(CSc2nnc3scc(-c4ccc(Cl)cc4)n23)cs1,103.5,78.0,94.9,86.8,96.8
CC(C)CCNC(=O)NC(=O)Cn1cc(C(F)(F)F)ccc1=O,95.4,105.0,102.1,94.2,102.3
CCOC(=O)N1CCN(C(=O)c2ccc3c(=O)n(CCC4=CCCCC4)c(=O)[nH]c3c2)CC1,86.9,39.0*,85.1,88.8,81.9
COc1ccc(S(=O)(=O)N2CC3C4C=CC(C4)C3C2)cc1 (centres undefined),99.0,92.6,89.8,83.5,87.7
CCc1nnc(NC(=O)CCC(=O)NCCc2ccc(OC)c(OC)c2)s1,89.7,.,.,.,95.8
CCOC(=O)N1CCN(c2ccc(O)cc2)CC1,70.7,.,.,.,74.9
CC(=O)c1ccc(N2CCN(C(=O)COc3ccccc3F)CC2)c(F)c1,86.3,97.9,104.7,96.4,84.1
CCCN(CCC)C(=O)CSc1nc2ccccc2c(=O)n1C1CCCC1,66.0,30.8*,103.2,91.1,68.8
CCCCCCc1cc2cc(C(=O)NC)c(=N)oc2cc1O,4.0,.,.,.,9.0
CC(C)Cc1nnc(NC(=O)c2ccc([N+](=O)[O-])cc2)s1,99.1,.,.,.,105.4
Cc1ccc(-n2nnnc2SC(C)C(=O)NCC(=O)Nc2ccc(F)c(F)c2F)c(C)c1 (centres undefined),73.7,.,.,.,77.2
Cn1c(N/N=C/c2c[nH]c3ccccc23)nc2ccccc21,0.9*,.,.,.,1.5*
COC(=O)CCC(=O)Nc1sc(C)c(C)c1C(N)=O,100.6,18.9*,84.6,98.4,100.4
O=C(NO)c1ccc(C(=O)N(C2CCCCC2)C2CCCCC2)cc1,71.3,13.7*,82.8,86.2,66.6
CCC(CC)C(=O)Nc1ccc(Cl)c(Cl)c1,75.0,85.0,91.6,91.1,86.7
O=S1(=O)C=C(Sc2nc3cc(Cl)ccc3o2)c2ccccc21,1.6*,.,.,.,1.6*
CCc1ccccc1-n1c(SCC(=O)Nc2ccc3c(c2)OCCO3)nc2[nH]ncc2c1=O,87.0,39.0*,77.1,74.8,93.4
